Results: ChEMBL document CHEMBL3608306, “Design, synthesis and evaluation of new GEQ derivatives as inhibitors of InhA enzyme and Mycobacterium tuberculosis growth” (Eur J Med Chem, 2015)
Values after ≈ are worked out from the molar mass of the structure shown.

How the values were obtained:
[1] = test system: Mycobacterium tuberculosis; assay: Inhibition of Mycobacterium tuberculosis His6-tagged InhA expressed in Escherichia coli BL21 using 2-trans-dodecenoyl-CoA as substrate assessed as conversion of NADH to NAD+ at 50 uM relative to control
How it was run: (§1)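 Triplicate NADH-dependent reduction of the substrate analogue 2-trans-dodecenoyl-CoA by InhA, with NADH oxidation to NAD+ followed as the fall in absorbance at 340 nm. Percent inhibition was screened at 50 µM, or at 10 µM where solubility limited. IC50 came from 4-parameter curve fits of at least six concentrations.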

[2] = test system: Mycobacterium tuberculosis; assay: Antimycobacterial activity against Mycobacterium tuberculosis H37Rv after 21 days by microbroth dilution method; format: functional
[3] = Inhibition of Mycobacterium tuberculosis His6-tagged InhA expressed in Escherichia coli BL21 using 2-trans-dodecenoyl-CoA as substrate assessed as conversion of NADH to NAD+; how it was run: as §1
[4] = test system: Mycobacterium tuberculosis; assay: Inhibition of Mycobacterium tuberculosis His6-tagged InhA expressed in Escherichia coli BL21 using 2-trans-dodecenoyl-CoA as substrate assessed as conversion of NADH to NAD+ at 10 uM relative to control; how it was run: as §1
[5] = test system: Mycobacterium tuberculosis; assay: Ratio of MIC for Mycobacterium tuberculosis H37Rv in absence of reserpine to MIC for Mycobacterium tuberculosis H37Rv in presence of reserpine; format: functional
[6] = test system: Mycobacterium tuberculosis; assay: Antimycobacterial activity against Mycobacterium tuberculosis H37Rv after 21 days by microbroth dilution method in presence of 40 ug/ml efflux pump inhibitor verapamil; format: functional; conditions: 504 h
[7] = test system: Mycobacterium tuberculosis; assay: Antimycobacterial activity against Mycobacterium tuberculosis H37Rv after 21 days by microbroth dilution method in presence of 7.5 ug/ml efflux pump inhibitor CCCP; format: functional; conditions: 504 h
[8] = test system: Mycobacterium tuberculosis; assay: Ratio of MIC for Mycobacterium tuberculosis H37Rv in absence of CCCP to MIC for Mycobacterium tuberculosis H37Rv in presence of CCCP; format: functional
[9] = test system: Mycobacterium tuberculosis; assay: Antimycobacterial activity against Mycobacterium tuberculosis H37Rv after 21 days by microbroth dilution method in presence of 3 ug/ml efflux pump inhibitor reserpine; format: functional; conditions: 504 h
[10] = test system: Mycobacterium tuberculosis; assay: Ratio of MIC for Mycobacterium tuberculosis H37Rv in absence of verapamil to MIC for Mycobacterium tuberculosis H37Rv in presence of verapamil; format: functional
[11] = test system: Mycobacterium tuberculosis; assay: Inhibition of Mycobacterium tuberculosis His6-tagged InhA expressed in Escherichia coli BL21 using 2-trans-dodecenoyl-CoA as substrate assessed as conversion of NADH to NAD+ at 5 uM relative to control
How it was run: (§2)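 Chirally separated enantiomers were tested for InhA inhibition at 5 µM or 250 nM, run in triplicate. The assay used 2-trans-dodecenoyl-CoA substrate and NADH, read as the decrease in absorbance at 340 nm from NADH oxidation to NAD+. IC50 came from 4-parameter fits of at least six points.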

[12] = test system: Mycobacterium tuberculosis; assay: Inhibition of Mycobacterium tuberculosis His6-tagged InhA expressed in Escherichia coli BL21 using 2-trans-dodecenoyl-CoA as substrate assessed as conversion of NADH to NAD+ at 250 nM relative to control; how it was run: as §2
[13] = test system: Mycobacterium tuberculosis; assay: Antimycobacterial activity against Mycobacterium tuberculosis by CFU counting method; format: functional
[14] = test system: Mycobacterium tuberculosis; assay: Antimycobacterial activity against Mycobacterium tuberculosis by Alamar blue assay; format: functional
[15] = Mycobacterium tuberculosis, H37Rv, 504 h, read-out: MIC

| Structure (SMILES) | inhibition [1] | MIC [2, 15] | IC50 [3] | inhibition [4] | also measured |
| --- | --- | --- | --- | --- | --- |
| S=C(c1ccccc1)N1CCN(C2c3ccccc3-c3ccccc32)CC1 | 31% | 13.5 µM (≈ 5 µg/mL) | – | – | – |
| CCCCCCOc1ccc2c(c1)-c1ccccc1C2N1CCN(C(=O)c2ccccc2)CC1 (racemic) [listing 1 of 2 here] | – | 22 µM (≈ 10 µg/mL) | 200 nM | – | – |
| CCCCCCc1ccc2c(c1)C(N1CCN(C(=O)c3ccccc3)CC1)c1ccccc1-2 (racemic) | 48% | 22.8 µM (≈ 10 µg/mL) | – | 45% | – |
| COP(=O)(c1ccccc1)N1CCN(C2c3ccccc3-c3ccccc32)CC1 (racemic) | 17% | > 25.7 µM | – | – | – |
| CCCOc1ccc2c(c1)C(N1CCN(C(=O)c3ccccc3)CC1)c1ccccc1-2 (racemic) | 88% | > 24.2 µM | 1300 nM | 83% | – |
| O=C1CN(C2c3ccccc3-c3ccccc32)CCN1C(=O)c1ccccc1 | 26% | > 27.1 µM | – | – | – |
| CCCCCCOc1ccc2c(c1)-c1ccccc1C2N1CCN(C(=O)c2ccccc2)CC1 (single isomer, unassigned; enantiomer 2) [listing 1 of 2 here] | – | – | 102 nM | – | Ratio [5]: >4; MIC [6]: 11 µM; MIC [2]: 11 µM (≈ 5 µg/mL); MIC [7]: < 2.7 µM; Ratio [8]: >4; MIC [9]: < 2.7 µM |
| CCCCNC(=O)N1CCN(C2c3ccccc3-c3ccccc32)CC1 | 68% | 14.3 µM (≈ 5 µg/mL) | – | 42% | – |
| CCCCCCOc1ccc2c(c1)-c1ccccc1C2C1CCN(C(=O)c2ccccc2)CC1 (racemic) | 64% | 88.2 µM (≈ 40 µg/mL) | 1050 nM | 71% | Ratio [5]: 4; Ratio [10]: 2; MIC [6]: 44.1 µM; MIC [9]: 22.1 µM |
| COc1ccc2c(c1)-c1ccccc1C2N1CCN(C(=O)c2ccccc2)CC1 (single isomer, unassigned; enantiomer 1) [listing 1 of 2 here] | – | – | – | – | inhibition [11]: 11% |
| [O-][S+](c1ccccc1)N1CCN(C2c3ccccc3-c3ccccc32)CC1 (racemic) | 14% | > 26.7 µM | – | – | – |
| CCCCCCOc1ccc2c(c1)-c1ccccc1C2N1CCN(C(=O)c2ccccc2)CC1 (single isomer, unassigned; enantiomer 2) [listing 2 of 2 here] | – | – | – | – | inhibition [12]: 71% |
| O=C(Nc1ccc([N+](=O)[O-])cc1)N1CCN(C2c3ccccc3-c3ccccc32)CC1 | 33% | 12.1 µM (≈ 5.02 µg/mL) | – | – | – |
| CCCCCCc1ccc2c(c1)-c1ccccc1C2N1CCN(C(=O)c2ccccc2)CC1 (racemic) | 60% | 22.8 µM (≈ 10 µg/mL) | 1000 nM | 52% | – |
| COc1ccc2c(c1)-c1ccccc1C2N1CCN(C(=O)c2ccccc2)CC1 (stereo in doubt; 31b) [listing 1 of 2 here] | – | – | – | – | inhibition [11]: 68% |
| O=C(Nc1ccccc1)N1CCN(C2c3ccccc3-c3ccccc32)CC1 | 84% | > 27.1 µM | 1180 nM | 79% | – |
| O=C(c1ccc2[nH]ccc2c1)N1CCN(C2c3ccccc3-c3ccccc32)CC1 | 87% | 50.1 µM (≈ 19.7 µg/mL) | 860 nM | 81% | Ratio [10]: >4; MIC [6]: < 12.7 µM; MIC [7]: < 12.7 µM; MIC [13]: > 125 µM; Ratio [8]: >4; MIC [14]: > 125 µM; MIC [9]: 25.4 µM |
| CCCCCCOc1ccc2c(c1)-c1ccccc1C2N1CCN(C(=O)c2ccccc2)CC1 (single isomer, unassigned) [listing 1 of 2 here] | – | – | – | – | inhibition [12]: 0% |
| CCCCCCCCC(=O)N1CCN(C2c3ccccc3-c3ccccc32)CC1 | 47% | 12.8 µM (≈ 5 µg/mL) | – | 22% | – |

| Structure (SMILES) | inhibition [1] | MIC [2, 15] | IC50 [3] | inhibition [4] | also measured |
| --- | --- | --- | --- | --- | --- |
| S=C(Nc1ccccc1)N1CCN(C2c3ccccc3-c3ccccc32)CC1 | 57% | > 25.9 µM | – | 32% | – |
| CP(=O)(c1ccccc1)N1CCN(C2c3ccccc3-c3ccccc32)CC1 (racemic) | 17% | > 24.7 µM | – | – | – |
| COc1ccc2c(c1)-c1ccccc1C2N1CCN(C(=O)c2ccccc2)CC1 (racemic) [listing 1 of 2 here] | 92% | – | – | 74% | inhibition [11]: 60% |
| NNC(=O)c1ccncc1 [ISONIAZID] | – | 0.4 µM (≈ 0.0549 µg/mL) | – | – | – |
| O=C(c1ccccc1)N1CCN(C2c3ccccc3-c3ccccc32)CC1 | 94% | 14.1 µM (≈ 5 µg/mL) | 490 nM | 94% | MIC [6]: 56.5 µM; MIC [7]: < 3.5 µM; Ratio [8]: >5; MIC [9]: 56.5 µM |
| CCCCCCCCNC(=O)N1CCN(C2c3ccccc3-c3ccccc32)CC1 | 34% | > 24.7 µM | – | – | – |
| CCCCCCOc1ccc2c(c1)-c1ccccc1C2N1CCN(C(=O)c2ccccc2)CC1 (racemic) [listing 2 of 2 here] | 79% | – | – | 70% | inhibition [12]: 53% |
| COc1ccc2c(c1)-c1ccccc1C2N1CCN(C(=O)c2ccccc2)CC1 (stereo in doubt; 31b) [listing 2 of 2 here] | – | – | 2070 nM | – | – |
| COc1ccc2c(c1)-c1ccccc1C2N1CCN(C(=O)c2ccccc2)CC1 (racemic) [listing 2 of 2 here] | – | 26 µM (≈ 10 µg/mL) | 2690 nM | – | – |
| O=C(c1ccccc1)N1CCC(C2c3ccccc3-c3ccccc32)CC1 | 93% | 28.3 µM (≈ 10 µg/mL) | 940 nM | 88% | – |
| CCCOc1ccc2c(c1)-c1ccccc1C2N1CCN(C(=O)c2ccccc2)CC1 (racemic) | 91% | 24.2 µM (≈ 9.98 µg/mL) | 1010 nM | 84% | – |
| O=S(=O)(c1ccccc1)N1CCN(C2c3ccccc3-c3ccccc32)CC1 | 12% | > 25.6 µM | – | – | – |
| CCCCCCOc1ccc2c(c1)-c1ccccc1C2N1CCN(C(=O)c2ccccc2)CC1 (single isomer, unassigned) [listing 2 of 2 here] | – | – | – | – | MIC [2]: >22 µM |
| COc1ccc2c(c1)-c1ccccc1C2N1CCN(C(=O)c2ccccc2)CC1 (single isomer, unassigned; enantiomer 1) [listing 2 of 2 here] | – | – | – | – | MIC [2]: >26 µM |
| c1ccc2c(c1)-c1ccccc1C2N1CCNCC1 | 7% | > 39.9 µM | – | – | – |
| CCCCCCCCc1ccc2c(c1)C(N1CCN(C(=O)c3ccccc3)CC1)c1ccccc1-2 (racemic) | 54% | > 21.4 µM | – | 27% | – |
| CCCCC(=O)N1CCN(C2c3ccccc3-c3ccccc32)CC1 | 75% | 29.9 µM (≈ 10 µg/mL) | – | 45% | – |
| O=C(c1ccccc1)N1CCN(C2c3ccccc3-c3cc(OCc4ccccc4)ccc32)CC1 (racemic) | 63% | > 21.7 µM | 1000 nM | 57% | – |
